# From paper PMC4284021 (The Journal of Pharmacy and Pharmacology, 2014)
# “And” between values parts separate entries of the source, which are not always exact repeats. Equal entries are not always repeated. “Also recorded” adds a separate entry of the source. Marks after values point to notes of the source that are not given here.
# Experiments:
# Format in all cases: in vivo, human
# [1] = Multiple-dose pharmacokinetics of evacetrapib in plasma; details: for CL/F: geometric mean (CV %)
# How it was run: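 Once-daily oral doses of 10–600 mg for 14–15 days. Sampling: six serial samples on Day 1; 11 through 336 h after the last dose; trough samples on Days 2, 3, 4, 7 and 10. Acidified K2EDTA plasma was extracted by anion-exchange SPE with an isotope-labelled internal standard. Analysis by C18 LC/MS/MS, positive ion, SRM m/z 639→314. Range 1–1000 ng/ml. Parameters by non-compartmental analysis; dose proportionality on Day 14 by power model.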
# [2] = test system: HDL-C, LDL-C, total cholesterol, triglycerides; test: Lipid analyses; details: for HDL-C: Mean % change from baseline (90% CI) / HDL-C: Mean % change vs placebo (90 % CI) / LDL-C: Mean % change from baseline (90% CI) / LDL-C: Mean % change vs placebo (90 % CI) / Total cholesterol: Mean % change from baseline (90% CI) / Total cholesterol: Mean % change vs placebo (90 % CI) / Triglycerides: Mean % change from baseline (90% CI) / Triglycerides: Mean % change vs placebo (90 % CI): day 14
# How it was run: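 Placebo-controlled once-daily oral capsules (10–600 mg) with a low-fat meal for 14–15 days. Total cholesterol and triglycerides were measured by enzymatic methods. HDL-C was measured after dextran sulfate precipitation and centrifugation of LDL/VLDL. LDL-C was measured by a direct assay. Change from baseline was taken to Day 14 and to 2 weeks after the last dose. Emax models (Hill coefficient 1, baseline covariate) were used for HDL-C/LDL-C; linear models for total cholesterol and triglycerides.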
# [3] = test system: apolipoproteins (apo AI, apo AII, apo B, apo E); test: Apolipoprotein concentrations by immunoturbidimetric methods in healthy subjects; details: 10 mg/day, day 14
# How it was run: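 Healthy adults took placebo or test compound (10, 100, 300, 600 mg) as capsules once daily with a low-fat meal for 14–15 days. Apo AI, AII, B and E were measured by immunoturbidimetry on a Roche Modular analyser. Values are percent change from baseline to Day 14, including all randomized subjects given at least one dose.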
structure (smiles),measurement,setting,value
Cc1cc(C)c2c(c1)[C@@H](N(Cc1cc(C(F)(F)F)cc(C(F)(F)F)c1)c1nnn(C)n1)CCCN2C[C@H]1CC[C@H](C(=O)O)CC1 [evacetrapib],CL/F,"[1]; 10 mg once daily, steady state",17.5 (21) l/h
same,CL/F,"[1]; 100 mg once daily, steady state",21.7 (30) l/h
same,CL/F,"[1]; 300 mg once daily, steady state",39.6 (44) l/h
same,CL/F,"[1]; 600 mg once daily, steady state, n = 24",43.6 ^e (34) l/h
same,levels of evacetrapib 3 weeks after last dose,"[1]; 600 mg/day for 14 days, crossover cohort, 3-week washout",undetectable levels; also recorded: complete washout
same,dose proportionality of plasma exposure,[1]; 10–600 mg,less than dose-proportional
same,"mean apparent oral clearance at steady state, range across doses",[1]; 10–600 mg,17.5 to 43.6 L/h
same,"AUCt,ss for 600 mg relative to 100 mg",[1]; after 14 daily doses,approximately threefold
same,accumulation ratio during multiple dosing,"[1]; based on trough concentrations, between Days 1 and 14",2–2.5
same,levels of evacetrapib after 2-week (336 h) washout,[1]; each dose group,returned to levels at or near baseline; also recorded: decreased to near the lower limit of detection
same,half-life,"[1]; human, plasma, oral",24 to 44 h
same,Tmax,"[1]; human, plasma, oral, 10 mg, tmax, 10 mg once daily, steady state, median (range)",4.02 h
same,time to steady state,[1]; once-daily dosing,approximately 10 days
same,HDL-C: Mean % change from baseline (90% CI),[2]; 10 mg/day,"11.69 (4.39, 18.99) %"
same,HDL-C: Mean % change vs placebo (90 % CI),[2]; 10 mg/day,"18.02 (9.76, 26.28) ^*** %"
same,LDL-C: Mean % change from baseline (90% CI),[2]; 10 mg/day,"−11.94 (−18.31, −5.57) %"
same,LDL-C: Mean % change vs placebo (90 % CI),[2]; 10 mg/day,"−13.59 (−21.83, −5.35) ^** %"
same,Total cholesterol: Mean % change from baseline (90% CI),[2]; 10 mg/day,"−4.92 (−15.93, 6.10) %"
same,Total cholesterol: Mean % change vs placebo (90 % CI),[2]; 10 mg/day,"−4.26 (−17.58, 9.06) %"
same,Triglycerides: Mean % change from baseline (90% CI),[2]; 10 mg/day,"−12.92 (−26.89, 1.06) %"
same,Triglycerides: Mean % change vs placebo (90 % CI),[2]; 10 mg/day,"5.51 (−11.39, 22.40) %"
same,HDL-C: Mean % change from baseline (90% CI),[2]; 100 mg/day,"59.28 (51.54, 67.02) %"
same,HDL-C: Mean % change vs placebo (90 % CI),[2]; 100 mg/day,"65.61 (53.34, 77.88) ^*** %"
same,LDL-C: Mean % change from baseline (90% CI),[2]; 100 mg/day,"−24.47 (−27.68, −21.26) %"
same,LDL-C: Mean % change vs placebo (90 % CI),[2]; 100 mg/day,"−26.13 (−32.39, −19.86) ^*** %"
same,Total cholesterol: Mean % change from baseline (90% CI),[2]; 100 mg/day,"6.83 (−4.18, 17.85) %"
same,Total cholesterol: Mean % change vs placebo (90 % CI),[2]; 100 mg/day,"7.49 (−5.83, 20.81) %"
same,Triglycerides: Mean % change from baseline (90% CI),[2]; 100 mg/day,"−3.75 (−17.73, 10.23) %"
same,Triglycerides: Mean % change vs placebo (90 % CI),[2]; 100 mg/day,"14.67 (−2.22, 31.57) %"
same,HDL-C: Mean % change from baseline (90% CI),[2]; 300 mg/day,"75.22 (68.87, 81.58) %"
same,HDL-C: Mean % change vs placebo (90 % CI),[2]; 300 mg/day,"81.56 (70.90, 92.22) ^*** %"
same,LDL-C: Mean % change from baseline (90% CI),[2]; 300 mg/day,"−26.39 (−29.92, −22.85) %"
same,LDL-C: Mean % change vs placebo (90 % CI),[2]; 300 mg/day,"−28.04 (−34.18, −21.90) ^*** %"
same,Total cholesterol: Mean % change from baseline (90% CI),[2]; 300 mg/day,"15.60 (3.53, 27.67) %"
same,Total cholesterol: Mean % change vs placebo (90 % CI),[2]; 300 mg/day,"16.25 (2.05, 30.46) %"
same,Triglycerides: Mean % change from baseline (90% CI),[2]; 300 mg/day,"−2.10 (−17.41, 13.21) %"
same,Triglycerides: Mean % change vs placebo (90 % CI),[2]; 300 mg/day,"16.32 (−1.69, 34.34) %"
same,decrease in LDL-C,"[2]; 600 mg, Day 14, relative to placebo",29%
same,HDL-C: Mean % change from baseline (90% CI),[2]; 600 mg/day,"80.50 (73.05, 87.95) %"
same,HDL-C: Mean % change vs placebo (90 % CI),[2]; 600 mg/day,"87% and 86.83 (75.96, 97.71) ^*** %"
same,LDL-C: Mean % change from baseline (90% CI),[2]; 600 mg/day,"−26.91 (−30.71, −23.11) %"
same,LDL-C: Mean % change vs placebo (90 % CI),[2]; 600 mg/day,"−28.56 (−34.76, −22.37) ^*** %"
same,Total cholesterol: Mean % change from baseline (90% CI),[2]; 600 mg/day,"15.48 (7.85, 23.11) %"
same,Total cholesterol: Mean % change vs placebo (90 % CI),[2]; 600 mg/day,"16.13 (5.44, 26.82) ^* %"
same,Triglycerides: Mean % change from baseline (90% CI),[2]; 600 mg/day,"−22.08 (−31.76, −12.40) %"
same,Triglycerides: Mean % change vs placebo (90 % CI),[2]; 600 mg/day,"−3.66 (−17.22, 9.91) %"
same,changes in triglycerides,"[2]; 10–600 mg, Day 14",no statistically significant changes
same,HDL-C change (SD) from baseline to 2 weeks after the last dose,[2]; 600-mg dose group,7.3%
same,LDL-C change (SD) from baseline to 2 weeks after the last dose,[2]; 600-mg dose group,−2.6%
same,HDL-C and LDL-C after 2-week washout,[2]; all dose groups,returned to levels at or near baseline
same,Apo AI: Mean % change from baseline (90% CI),[3],"3.53 (−2.23, 9.30) %"
same,Apo AI: Mean % change vs placebo (90 % CI),[3],"15.29 (7.74, 22.84) ^** %"
same,Apo AII: Mean % change from baseline (90% CI),[3],"−1.30 (−5.34, 2.73) %"
same,Apo AII: Mean % change vs placebo (90 % CI),[3],"4.29 (−0.90, 9.48) %"
same,Apo B: Mean % change from baseline (90% CI),[3],"−8.09 (−13.41, −2.77) %"
same,Apo B: Mean % change vs placebo (90 % CI),[3],"−15.05 (−22.68, −7.43) ^** %"
same,Apo E: Mean % change from baseline (90% CI),[3],"19.70 (5.10, 34.30) %"
